These results are taken from ChEMBL document CHEMBL1133492, “Design, synthesis, and biological evaluation of fluoronitrophenyl substituted folate analogues as potential inhibitors of GAR transformylase and AICAR transformylase” (Bioorg Med Chem Lett, 2000).

Active and inactive are the calls of the source. The rule behind the calls is not given here. A value given as a limit tells only on which side of the number the result lay.

Experiment [1] has as its target T1, Trifunctional purine biosynthetic protein adenosine-3 (Homo sapiens) (UniProt P22102).
T1 sequence (whole entry): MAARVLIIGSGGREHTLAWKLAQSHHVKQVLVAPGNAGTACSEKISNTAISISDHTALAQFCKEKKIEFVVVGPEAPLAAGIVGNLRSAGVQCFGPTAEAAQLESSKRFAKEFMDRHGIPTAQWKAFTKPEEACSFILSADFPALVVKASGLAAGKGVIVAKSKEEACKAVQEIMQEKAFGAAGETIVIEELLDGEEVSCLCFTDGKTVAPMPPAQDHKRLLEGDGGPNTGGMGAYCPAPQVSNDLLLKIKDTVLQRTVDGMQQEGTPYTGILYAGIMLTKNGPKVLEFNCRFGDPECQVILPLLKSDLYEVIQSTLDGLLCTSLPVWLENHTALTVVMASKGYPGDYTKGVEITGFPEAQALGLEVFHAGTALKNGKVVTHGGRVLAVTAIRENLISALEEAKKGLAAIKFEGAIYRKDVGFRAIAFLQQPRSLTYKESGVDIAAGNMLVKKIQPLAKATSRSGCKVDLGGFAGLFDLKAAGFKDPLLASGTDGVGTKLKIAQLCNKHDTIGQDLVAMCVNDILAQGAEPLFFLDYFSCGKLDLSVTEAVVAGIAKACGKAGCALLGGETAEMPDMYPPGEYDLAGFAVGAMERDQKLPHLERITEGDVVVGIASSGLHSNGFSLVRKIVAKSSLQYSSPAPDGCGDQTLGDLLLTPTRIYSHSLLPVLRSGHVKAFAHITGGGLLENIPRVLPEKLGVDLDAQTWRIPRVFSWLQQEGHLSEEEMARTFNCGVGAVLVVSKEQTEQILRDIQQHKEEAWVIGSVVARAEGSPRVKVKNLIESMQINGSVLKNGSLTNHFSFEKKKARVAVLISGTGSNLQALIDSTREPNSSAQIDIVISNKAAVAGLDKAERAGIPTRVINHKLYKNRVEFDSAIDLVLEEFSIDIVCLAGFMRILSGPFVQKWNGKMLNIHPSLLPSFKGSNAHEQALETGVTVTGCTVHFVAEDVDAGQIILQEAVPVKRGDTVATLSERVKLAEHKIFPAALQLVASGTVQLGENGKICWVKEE
The experiment is described as follows: In vitro inhibitory activity at 250 uM concentration against Glycinamide ribonucleotide transformylase (GAR Tfase) pre-incubation time (6 hr).

The target of experiment [2] is T1, Trifunctional purine biosynthetic protein adenosine-3 (Homo sapiens). The experiment is described as follows: In vitro inhibitory activity against Glycinamide ribonucleotide transformylase (GAR Tfase) after 6 hr at 25 uM.
Experiment [3] has as its system CCRF-CEM. The experiment is described as follows: Cytotoxicity in the absence of hypoxanthine and presence of thymidine against CCRF-CEM cell line. It is filed as functional, cell-based. The conditions noted are these: Homo sapiens. In a few lines: (§1)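 CCRF-CEM cells were grown in purine- and pyrimidine-free medium, with thymidine and/or hypoxanthine added or omitted as each line specifies. The cytotoxic potency was reported as an IC50 (µM).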

The target in experiment [4] is T2, Bifunctional purine biosynthesis protein ATIC (Homo sapiens, UniProt P31939). The experiment is described as follows: In vitro inhibitory activity against Aminoimidazole carboxamide ribonucleotide transformylase pre-incubed for 12 hr at 250 uM. In a few lines:
(§2)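 The AICAR Tfase assay solution was pre-incubated with inhibitor (250 µM, or 25 µM where the line states) for 12 h at room temperature. The reaction was then started by adding AICAR, and enzyme inhibition was measured.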

Experiment [5] concerns the target T1, Trifunctional purine biosynthetic protein adenosine-3 (Homo sapiens). The experiment is described as follows: In vitro inhibitory activity against Glycinamide ribonucleotide transformylase (GAR Tfase) after 3 min at 25 uM; […].
The target is the same in experiment [6]. The experiment is described as follows: In vitro inhibitory activity against Glycinamide ribonucleotide transformylase (GAR Tfase) after 1 hr at 25 uM.
For experiment [7] the target is unchanged. In words: In vitro inhibitory activity against Glycinamide ribonucleotide transformylase (GAR Tfase+GAR) following 3 min pre-incubation at 250 uM concentration.
In experiment [8] the test system is CCRF-CEM. In words: Cytotoxicity in the absence of thymidine and presence of hypoxanthine against CCRF-CEM cell line. It is filed as functional, cell-based. The conditions noted are these: Homo sapiens. In a few lines: as §1
Experiment [9] deals with T1, Trifunctional purine biosynthetic protein adenosine-3 (Homo sapiens). The experiment is described as follows: In vitro activity against Glycinamide ribonucleotide transformylase (GAR Tfase) after 30 min at 25 uM.
For experiment [10] the target is unchanged. The experiment is described as follows: In vitro inhibitory activity against Glycinamide ribonucleotide transformylase (GAR Tfase+GAR) following 30 min pre-incubation at 250 uM concentration.
Experiment [11] shares this target. The experiment is described as follows: In vitro inhibitory activity against Glycinamide ribonucleotide transformylase (GAR Tfase) after 30 min at 25 uM.
Experiment [12] deals with CCRF-CEM. The experiment is described as follows: Cytotoxicity in the absence of thymidine and hypoxanthine against CCRF-CEM cell line. Type of experiment: functional, cell-based. As to conditions: Homo sapiens. In a few lines: as §1
For experiment [13], the system named is CCRF-CEM. The experiment is described as follows: Cytotoxicity in the presence of thymidine and hypoxanthine against CCRF-CEM cell line. It is filed as functional, cell-based. As to conditions: Homo sapiens. In a few lines: as §1
The target of experiment [14] is T1, Trifunctional purine biosynthetic protein adenosine-3 (Homo sapiens). In words: In vitro inhibitory activity against Glycinamide ribonucleotide transformylase (GAR Tfase) following 3 min pre-incubation at 250 uM concentration.
For experiment [15] the target is unchanged. The experiment is described as follows: In vitro activity against Glycinamide ribonucleotide transformylase (GAR Tfase) after 3 min at 25 uM.
Experiment [16] has the same target. In words: In vitro inhibitory activity against Glycinamide ribonucleotide transformylase (GAR Tfase+GAR) pre-incubation of 6 hr at 250 uM concentration.
In experiment [17] the target is T2, Bifunctional purine biosynthesis protein ATIC. The experiment is described as follows: In vitro inhibitory activity against Aminoimidazole carboxamide ribonucleotide transformylase pre-incubated for 12 hr at 250 uM; Not active. In a few lines:
as §2

The target of experiment [18] is T1, Trifunctional purine biosynthetic protein adenosine-3 (Homo sapiens). In words: In vitro inhibitory activity against Glycinamide ribonucleotide transformylase (GAR Tfase) after 3 min at 250 uM; Not active.
Experiment [19] has the same target. In words: In vitro inhibitory activity against Glycinamide ribonucleotide transformylase (GAR Tfase) after 6 hr at 250 uM; Not active.
Experiment [20] has the same target. In words: In vitro inhibitory activity against Glycinamide ribonucleotide transformylase (GAR Tfase) after 30 min at 250 uM; Not active.
For experiment [21] the target is unchanged. The experiment is described as follows: In vitro inhibitory activity against Glycinamide ribonucleotide transformylase (GAR Tfase) after 30 min at 25 uM; Not active.

T2 sequence (P31939 whole entry, looked up): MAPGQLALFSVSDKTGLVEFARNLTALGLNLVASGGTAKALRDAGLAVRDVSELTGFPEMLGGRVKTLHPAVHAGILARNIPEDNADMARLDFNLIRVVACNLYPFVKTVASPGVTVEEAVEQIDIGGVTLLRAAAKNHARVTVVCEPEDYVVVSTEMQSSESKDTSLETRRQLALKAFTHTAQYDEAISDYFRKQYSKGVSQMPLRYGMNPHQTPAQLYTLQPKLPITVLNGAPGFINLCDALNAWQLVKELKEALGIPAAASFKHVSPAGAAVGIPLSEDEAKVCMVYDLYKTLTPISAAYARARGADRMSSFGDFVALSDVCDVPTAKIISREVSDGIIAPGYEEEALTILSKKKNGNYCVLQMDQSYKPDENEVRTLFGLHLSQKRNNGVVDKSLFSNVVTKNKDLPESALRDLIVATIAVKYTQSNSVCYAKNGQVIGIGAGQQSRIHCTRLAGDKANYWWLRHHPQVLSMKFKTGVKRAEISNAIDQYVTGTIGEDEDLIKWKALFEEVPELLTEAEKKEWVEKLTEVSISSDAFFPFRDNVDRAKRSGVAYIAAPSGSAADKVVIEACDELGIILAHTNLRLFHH

Regarding `COC(=O)c1ccc(CN(CCCc2c(N)nc(N)nc2O)c2cc(F)c([N+](=O)[O-])cc2[N+](=O)[O-])cc1`, the inhibition in experiment [1] was 0%; in experiment [4], 77%; in experiment [6], 2%; in experiment [7], 64%; in experiment [10], 22%; in experiment [11], 83%. The inhibition in experiment [14] came to 46%; in experiment [16], 0%. Also, the % control activity remaining stood at 65% in [2], 77% in [9] and 83% in experiment [15]. Besides, the IC50 in experiment [3] stood at 3.9 µM; in [8] it was 4.3 µM; in experiment [12] it was 2.5 µM; in experiment [13] it was 3.5 µM. In addition, the inhibition result in experiment [5] was “inactive”.
`COC(=O)c1ccc(CN(CCc2c(N)nc(N)nc2O)c2ccc([N+](=O)[O-])c(F)c2F)cc1`: the inhibition turned out to be 30% in experiment [1]; 73% in [4]; 79% in experiment [7]; 85% in experiment [10]; 68% in experiment [14]; 67% in experiment [16]. The IC50 was 61 µM in [3], 36 µM in [8], 48 µM in experiment [12] and 67 µM in [13].
As for `Nc1nc(N)c(CCCNc2cc(F)cc(F)c2[N+](=O)[O-])c(O)n1`, the inhibition in [1] stood at 53%; in [14], 80%. In addition, the IC50 was determined as 97 µM in [3], 97 µM in [8], 97 µM in [12] and 94 µM in experiment [13]. In addition, the inhibition result in experiment [17], in experiment [18], in experiment [19] and in experiment [20] was “inactive” each time.
With `COC(=O)c1ccc(CN(CCc2c(N)nc(N)nc2O)c2cc(F)ccc2[N+](=O)[O-])cc1`, the inhibition in [1] is 12%; in experiment [4] it was 94%; in experiment [7], 81%; in [10] it was 62%; in experiment [14], 78%; in experiment [16], 47%. For the same molecule, the IC50 in experiment [3] worked out at 66 µM; in [8], 72 µM; in [12] it was 72 µM; in experiment [13], 72 µM.
For the molecule `COC(=O)c1ccc(CN(CCc2c(N)nc(N)nc2O)c2cc(F)cc(F)c2[N+](=O)[O-])cc1`, the inhibition in [1] stood at 0%; in experiment [7] it was 32%; in experiment [10], 29%; in experiment [14], 16%; in experiment [16], 30%. The IC50 is 91 µM in experiment [3], > 100 µM in experiment [8], > 100 µM in experiment [12] and > 100 µM in [13]. The inhibition result in experiment [17] is “inactive”.
Take `Nc1nc2c(c(=O)[nH]1)C[C@@H](CCc1ccc(C(=O)N[C@@H](CCC(=O)O)C(=O)O)cc1)CN2` [LOMETREXOL]: the IC50 is 0.07 µM in [3], > 100 µM in [8], 0.13 µM in experiment [12] and > 100 µM in experiment [13].
As for `COC(=O)c1ccc(CN(CCCc2c(N)nc(N)nc2O)c2cc(F)cc(F)c2[N+](=O)[O-])cc1`, the inhibition in experiment [1] turned out to be 0%; in experiment [6], 39%; in experiment [6] (in the assay text read “after 6 hr” for “after 1 hr”), 84%; in [7], 25%; in [10], 12%; in experiment [14], 6%. Besides, the inhibition in experiment [16] is 6%. The IC50 in experiment [3], in experiment [8], in experiment [12] and in [13] was > 100 µM each time. For the same molecule, the inhibition result in experiment [5], in experiment [17] and in [21] was “inactive” in each case. Besides, the % control activity remaining in [9] turned out to be 76%; in [15], 78%.
Consider `Nc1nc(N)c(CCCNc2cc(F)c(F)cc2[N+](=O)[O-])c(O)n1`, for which the figures for the inhibition in experiment [1], in experiment [4] and in [14] were 63%, 98% and 87%, respectively. In addition, the IC50 in [3] was > 100 µM; in experiment [8] it was 97 µM; in [12], 97 µM; in experiment [13], 97 µM. Moreover, the inhibition entry in [18], in experiment [19] and in [20] was “inactive” in each case.
Consider `COC(=O)c1ccc(CN(CCCc2c(N)nc(N)nc2O)c2ccc([N+](=O)[O-])c(F)c2F)cc1`, for which the inhibition in experiment [1] came out at 41%; in experiment [4], 96%; in [7], 82%; in experiment [10], 78%; in experiment [14], 61%; in [16], 75%. In addition, the IC50 in experiment [3] came out at 45 µM; in [8], 55 µM; in [12], 41 µM; in [13], 45 µM.
`COC(=O)c1ccc(CN(CCc2c(N)nc(N)nc2O)c2cc(F)c(F)cc2[N+](=O)[O-])cc1`: the inhibition was 2% in experiment [1]; 35% in experiment [7]; 31% in experiment [10]; 17% in experiment [14]; 22% in [16]. In addition, the IC50 in [3] turned out to be 13 µM; in experiment [8] it was 11 µM; in experiment [12] it was 12 µM; in experiment [13], 11 µM. Further, the inhibition entry in experiment [17] is “inactive”.
Consider `COC(=O)c1ccc(CN(CCCc2c(N)nc(N)nc2O)c2cc(F)c(F)cc2[N+](=O)[O-])cc1`, for which the inhibition worked out at 0% in experiment [1]; 94% in experiment [4]; 68% in experiment [7]; 54% in [10]; 44% in experiment [14]; 14% in experiment [16]. Besides, the IC50 in experiment [3] was 55 µM; in [8] it was 66 µM; in experiment [12] it was 59 µM; in experiment [13] it was 53 µM.
With `COC(=O)c1ccc(CN(CCc2c(N)nc(N)nc2O)c2cc(F)c([N+](=O)[O-])cc2[N+](=O)[O-])cc1`, the inhibition in experiment [1] was found to be 2%; in [4] it was 75%; in experiment [7] it was 66%; in [10], 54%; in [14], 47%; in experiment [16], 27%. Besides, the IC50 in [3] was determined as 1.9 µM; in experiment [8], 1.7 µM; in experiment [12], 1.3 µM; in [13] it was 1.1 µM.
For the molecule `COC(=O)c1ccc(CN(CCCc2c(N)nc(N)nc2O)c2cc(F)ccc2[N+](=O)[O-])cc1`, the inhibition came out at 0% in [1]; 75% in [7]; 44% in [10]; 70% in [14]; 8% in experiment [16]. The IC50 in [3] worked out at 43 µM; in experiment [8] it was 55 µM; in [12] it was 45 µM; in experiment [13], 30 µM. Moreover, the inhibition entry in experiment [17] is “inactive”.
